Experimental data collected from several papers.
Lines come from different studies, so protocols differ.
Observed: cell growth or viability

C=CC(=O)NC1CCN(c2ncc3ncnc(Nc4ccc(Oc5ccc6c(c5)ncn6C)c(C)c4)c3n2)CC1  EC50 (JHH-4): 0.108 µM
COc1cc2c3c(n(CCCNC(C)C)c(=O)c2cc1OC)-c1nc2c(cc1C3=O)OCO2  IC50 (RD-ES; MTS; 72 h): 0.031 µM
COc1cc2ncnc(N(C)c3ccc4c(c3)/C(=C/c3cccc(Cl)c3)C(=O)N4C)c2cc1OC  IC50 (B16; MTT): 2.51 µM
COc1cc2c3c(n(CCCn4ccnc4)c(=O)c2cc1OC)-c1nc2c(cc1C3=O)OCO2  IC50 (RD-ES; MTS; 72 h): 0.18 µM
C=CC(=O)c1cccnc1Nc1cc(C(F)(F)F)ccc1OCc1ccccc1  GI50 (BXPC-3; SRB; 48 h): 11.6 µM
Nc1ccc(/C=C/C(=O)N2CCc3c(oc4c(-c5ccc(F)cc5)cc(-c5ccc(C(=O)N6C[C@@H]7[C@H](C6)C7(F)F)nn5)cc34)C2)cn1  IC50 (BXPC-3; CCK-8; 72 h): > 20 µM
Cc1nc(Nc2ccc3c(c2)CC(=O)N3)c2ccccc2n1  IC50 (B16; MTT): 3.13 µM
CCNCCCn1c2c(c3cc(OC)c(OC)cc3c1=O)C(=O)c1cc3c(nc1-2)OCO3  IC50 (RD-ES; MTS; 72 h): 0.02 µM
Cc1nc(Nc2ccc3c(c2)/C(=C/c2ccccc2Cl)C(=O)N3)c2ccccc2n1  IC50 (B16; MTT): 3.34 µM
O=C(O)c1ccccc1Nc1cccc(C(F)(F)F)c1  GI50 (BXPC-3; SRB; 48 h): > 30 µM
Cc1nc(Nc2ccc3c(c2)C(C)(C)C(=O)N3C)c2ccccc2n1  IC50 (B16; MTT): 14 µM
Nc1ccc(/C=C/C(=O)N2CCc3c(oc4c(-c5ccc(F)cc5)cc(-c5ccc(C(=O)N6CCOCC6)nn5)cc34)C2)cn1  IC50 (BXPC-3; CCK-8; 72 h): > 20 µM
